Compound activity: PubChem BioAssay, several laboratories
UPR XBP1 act: activators of adaptive arm of unfolded protein response (XBP1) | CHO-XBP1 luciferase reporter, IRE1-XBP1 UPR activation, luminescence; percent of tunicamycin response, DMSO as zero | activation, % at 20 µM | 330,000 tested, 0.33% active | AID 463104;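 active = versus positive control, 20 µM dose yields 30% or more activation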;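 also: 100% = tunicamycin at 10 µg/mL and 0% = DMSO only wells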
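Test system: CHO-XBP1 luciferase reporter cells | Buffer or medium: Serum-containing F12 medium, 10% FBS | Schedule: 6 h compound exposure at 37 °C, 5% CO2 | Detection: Steady-Glo luciferase glow luminescence, 10 min after reagent addition | Read-out basis: Activation, % of tunicamycin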
Granule exo inh: lytic granule exocytosis inhibition. inhibition, % at 10 µM. 360,000 tested, 0.66% active. TALL-104 LAMP-1 surface exposure, flow cytometry; cells stimulated with thapsigargin and PMA;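 active = inhibition above about 55%, limit read from the data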
CHOP UPR activ: activators of apoptotic arm of unfolded protein response (CHOP); 330,000 tested, 0.34% active; activation, % at 10 µM; CHO-CHOP luciferase reporter, UPR activation, luminescence; percent of tunicamycin response over DMSO baseline;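 active = at 10 µM dose, activation of 40% or more, normalized to positive control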;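 also: 100% = tunicamycin at 10 µg/mL and 0% = DMSO alone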
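Assay system: CHO cells with stable CHOP pathway luciferase reporter; Buffer or medium: F12 plus 10% serum; Times: 16-18 h cell attachment, then 6 h compound exposure, 37 °C; Signal: luciferase luminescence; Read-out basis: percent activation relative to tunicamycin control; Control set: tunicamycin high control, DMSO low control.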
Mdm2 MdmX PPI: disrupts the human Mdm2-MdmX interaction; SaOS-2 split-luciferase Mdm2/MdmX complementation, luminescence; inhibition, % at 8 µM; 330,000 tested, 3% active; AID 485346;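 active = inhibition of at least 50% at 8 µM in the primary screen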
Target sequence (O15151 whole entry, looked up): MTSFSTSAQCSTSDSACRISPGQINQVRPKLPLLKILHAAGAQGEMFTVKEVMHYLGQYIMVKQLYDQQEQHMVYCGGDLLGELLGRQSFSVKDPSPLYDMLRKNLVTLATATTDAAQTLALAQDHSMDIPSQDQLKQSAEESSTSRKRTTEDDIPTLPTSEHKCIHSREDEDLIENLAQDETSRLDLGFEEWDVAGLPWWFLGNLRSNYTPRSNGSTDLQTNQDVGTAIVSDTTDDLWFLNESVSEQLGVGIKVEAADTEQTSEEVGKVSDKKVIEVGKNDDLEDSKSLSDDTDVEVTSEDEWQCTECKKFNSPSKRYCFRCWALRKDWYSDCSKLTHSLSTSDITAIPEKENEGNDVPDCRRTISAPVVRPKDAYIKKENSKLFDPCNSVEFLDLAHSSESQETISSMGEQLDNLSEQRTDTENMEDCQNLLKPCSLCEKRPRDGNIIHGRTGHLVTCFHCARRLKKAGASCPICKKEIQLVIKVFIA
Target sequence (Q00987 whole entry, looked up): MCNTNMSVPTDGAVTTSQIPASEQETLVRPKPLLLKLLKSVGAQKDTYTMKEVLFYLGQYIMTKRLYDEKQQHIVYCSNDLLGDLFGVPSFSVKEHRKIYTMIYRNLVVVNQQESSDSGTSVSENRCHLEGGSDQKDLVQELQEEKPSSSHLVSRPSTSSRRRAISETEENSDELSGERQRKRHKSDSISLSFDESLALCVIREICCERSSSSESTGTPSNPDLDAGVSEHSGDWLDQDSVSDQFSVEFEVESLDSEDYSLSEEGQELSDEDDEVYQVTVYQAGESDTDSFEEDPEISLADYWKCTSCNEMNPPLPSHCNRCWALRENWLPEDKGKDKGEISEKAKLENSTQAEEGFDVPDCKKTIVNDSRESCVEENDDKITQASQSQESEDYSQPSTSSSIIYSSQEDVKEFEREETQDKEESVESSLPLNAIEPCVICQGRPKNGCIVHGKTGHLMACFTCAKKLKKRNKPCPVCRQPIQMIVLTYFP
ABHD5 PLIN5 PPI: ABHD5-PLIN5 protein interaction inhibition | Split G. princeps luciferase complementation, luminescence, 4 h | inhibition, % at 4 µM | AID 602281 | 360,000 tested, 0.78% active;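 active = inhibition above the mean inhibition across every tested compound plus 3 SD, cut at about 22% in these data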;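 also: 0% = DMSO only wells and the 100% control is not disclosed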
Mdm2-MdmX conf: confirmation of human Mdm2/MdmX interaction inhibitors; AID 489028; 10,000 tested, 55% active; inhibition, % at 8 µM; shares compounds with Mdm2 MdmX PPI; Mdm2-MdmX binding, luminescent assay; in the data active = inhibition above about 40%
FLuc counter: full-length luciferase inhibition in Mdm2/MdmX counter-screen; inhibition, % at 8 µM; shares compounds with Mdm2 MdmX PPI; 6,200 tested, 77% active; SaOS-2 full-length luciferase counterscreen, luminescence;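 active = mean inhibition at 8 µM reaching about 37%, which flags the compound as non-specific, limit read from the data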;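 also: p53-null SaOS-2 cells with luciferase driven by a doxycycline-inducible promoter; compound on cells about two nights before reading with doxycycline added after day one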
* = called active by the depositor; . = not tested or not shown. Only some compounds are listed: those with a hit (about 4% of all), similar ones and a draw of the others.

SMILES	UPR XBP1 act	Granule exo inh	CHOP UPR activ	Mdm2 MdmX PPI	ABHD5 PLIN5 PPI	Mdm2-MdmX conf	FLuc counter
CC(Oc1cccc(Br)c1)C(=O)NNC(=O)c1ccccn1 (stereo not given)	1.8	-1.7	7.7	71.7*	2.7	60.5*	35.8
CCC1(c2ccccc2)CN(C)C1=O (stereo not given)	.	3.9	.	.	-3.6	.	.
COC(=O)c1cc(NC(=O)/C=C/c2ccc3c(c2)OCO3)cc(C(=O)OC)c1	2.9	-2.3	-1.2	67.0*	5.8	21.9	101.5*
O=C(c1cc(-c2ccccc2Cl)on1)N1CCCC1	-8.2	-3.8	-1.8	-3.4	2.2	.	.
COC(=O)c1cccc(NC(=O)/C=C/c2ccc3c(c2)OCO3)c1	0.4	-0.5	4.5	-4.0	1.6	.	.
Cc1cc(C(=O)CN2C(=O)CN(C)C2=O)c(C)n1-c1cccc(S(=O)(=O)N2CCOCC2)c1	0.6	0.0	-0.7	5.4	8.1	.	.
COC(=O)c1ccc(Sc2nnnn2-c2ccccc2)c([N+](=O)[O-])c1	-2.0	6.2	3.7	68.0*	12.7	49.3*	23.0
CN(C)CCCN(C(=O)c1ccc(S(=O)(=O)N2CCCCCC2)cc1)c1nc2cc3c(cc2s1)OCO3	.	14.2	.	.	9.4	.	.
Cc1ccc(S(=O)(=O)N2C[C@@H]3[C@H]4CC[C@H](C4)[C@@H]3[C@@H](C)[C@@H]2c2ccn(Cc3ccccc3)c2)cc1	-2.4	1.9	2.0	50.3*	-3.7	8.7	.
Cc1ccc(NC(=O)c2ncn(CCCNCc3ccc4c(c3)OCO4)n2)cc1C	.	1.4	.	.	-0.4	.	.
COc1cccc(NC(=O)Nc2ccc3c(c2)N(C)C(=O)CS3)c1	5.0	-1.4	3.9	50.0*	3.6	27.1	.
Cc1ccc(S(=O)(=O)N(C)C[C@H]2Oc3c(NC(=O)Nc4cccc5ccccc45)cccc3C(=O)N([C@@H](C)CO)C[C@@H]2C)cc1	0.1	10.5	5.2	59.6*	-2.4	37.4	46.6*
COc1ccc2nc(NC(=O)CC3Oc4ccccc4NC3=O)sc2c1 (stereo not given)	-3.1	-1.5	1.1	30.8	-0.3	.	.
CCC1CCCCN1S(=O)(=O)c1ccc(C(=O)N(CCCN(C)C)c2nc3cc4c(cc3s2)OCO4)cc1 (stereo not given)	0.3	42.7	2.0	63.0*	15.7	43.0*	58.5*
Cc1ccccc1CC(=O)NCc1cccnc1	-6.6	-5.0	0.0	17.3	-7.9	.	.
CCC(=O)Nc1ccc(S(=O)(=O)Nc2ccccn2)cc1	-4.7	0.5	-0.4	0.2	-1.0	.	.
Cc1ccc2[nH]c(-c3cccc(F)c3)cc(=O)c2c1	11.1	-2.1	4.2	58.1*	0.5	70.8*	94.6*
CCc1ccc(NSc2ccccc2[N+](=O)[O-])cc1	1.8	-3.7	-0.4	50.3*	-8.2	41.9*	64.8*
COc1ccc(CNC(=O)C(C)OC(=O)Cn2cnc3c2c(=O)n(C)c(=O)n3C)cc1 (stereo not given)	-0.1	-3.5	-1.7	17.0	-2.1	.	.
Cc1ccc(C2/C(=C(/O)c3cnn(-c4ccccc4)c3C)C(=O)C(=O)N2CCN2CCOCC2)o1 (stereo not given)	-1.2	3.0	4.0	-3.2	1.3	.	.
CCCc1nc2oc3c(Cl)ncnc3c2c2c1CCCC2	6.9	46.7	3.4	100.3*	2.3	12.3	.
CCOc1ccc(C2Nc3ccc4ccccc4c3-c3c2c(=O)oc2ccccc32)cc1 (stereo not given)	7.8	5.3	5.3	68.5*	-3.9	7.2	.
CC(C)[C@H](NC(=O)c1ccccc1)C(=O)NC1CCCCCCC1	-0.3	-10.4	-0.5	14.2	-6.6	.	.
CCN(CC)CCNC(=O)C1CCN(S(=O)(=O)c2c(C)noc2/C=C/c2ccccc2F)CC1	-0.1	5.8	1.0	56.4*	18.4	23.8	.
Cc1ncc(CO)c2c1Oc1nc(-c3ccccc3)nc(SCC(=O)N3CCCCC3)c1C2	1.5	25.9	6.4	62.5*	5.5	38.2	53.4*
SMILES	UPR XBP1 act	Granule exo inh	CHOP UPR activ	Mdm2 MdmX PPI	ABHD5 PLIN5 PPI	Mdm2-MdmX conf	FLuc counter
COc1cc(C#Cc2c(-c3cncn3C)n(C)c3ccc(-c4cnc(OC)nc4)cc23)cc(OC)c1	3.9	5.3	13.2	66.4*	22.0	38.8	63.4*
Cc1nnc(SCCN2C(=O)c3ccccc3C2=O)[nH]c1=O	0.3	2.5	0.7	5.8	-4.6	.	.
CCCCCc1cc(=O)oc2c(C(CCN(CC)CC)c3ccc(OC)cc3)c(OC)cc(OC)c12 (stereo not given)	3.2	-3.5	3.5	99.8*	11.9	33.8	51.3*
O=C(NCCCN1CCCC1)c1ccc2c(c1)N(Cc1ccccc1F)C(=O)c1ccccc1S2=O (stereo not given)	-2.5	2.8	2.5	5.1	3.4	.	.
CCn1c(C(C)NC(=O)c2cccc(C)c2)n[nH]c1=S (stereo not given)	-2.3	-0.7	-3.2	-6.6	-1.5	.	.
CCOc1cc(NC(=O)C2CCCCC2)c(OCC)cc1NC(=O)c1ccco1	-2.1	-3.7	0.4	4.7	-1.6	.	.
CN(C)CCCNC(=O)C[C@H]1C[C@H](C(=O)N2CCCCC2)[C@@]2(C)c3[nH]c4ccc(Cl)cc4c3CCN2C1=O	-0.2	1.6	0.8	11.7	4.7	.	.
CC(=O)n1cc(C2C(=O)CCCC2=O)c2ccccc21	5.0	1.0	-0.2	17.3	-1.4	.	.
O=C(c1cccs1)N1CCN(c2ncccn2)CC1	1.9	1.0	-1.5	-12.6	0.9	.	.
CC(=O)Nc1cccc(NC(=O)C2CCCN2C(=O)Nc2cccc(C)c2)c1 (stereo not given)	-4.3	-1.0	0.2	-6.2	1.6	.	.
CCOc1ccc(NC(=O)c2ccccn2)cc1	-5.5	0.2	-10.2	28.4	0.8	.	.
Cc1ccc(C)c(Sc2ccc(NC(=O)CCl)cc2)c1	4.2	.	13.1	66.9*	.	29.6	.
C=CC(=O)Nc1sc2c(c1C(N)=O)CCCC2	-4.6	3.4	0.5	53.1*	0.1	11.8	.
CSc1cccc(NC(=O)C2CCCN(c3ncnc4c3nc3n4CCCCC3)C2)c1 (stereo not given)	-8.6	4.5	-0.8	57.4*	-8.2	-22.7	.
O=C(CN(c1cccc(C(F)(F)F)c1)S(=O)(=O)c1ccc(Cl)c([N+](=O)[O-])c1)NCc1ccccc1	1.4	4.5	24.1	82.0*	2.9	40.4*	59.2*
COc1ccc2c(c1)OC/C(=C/c1cccs1)C2=O	-2.1	-3.4	2.3	-147.5	9.2	.	.
Oc1ccccc1C(Nc1nccs1)c1ccc2cccnc2c1O (stereo not given)	1.6	-0.5	0.4	64.0*	6.6	78.2*	48.2*
CN=c1scc(-c2cccs2)n1/N=C/c1ccccc1O	-5.8	9.9	-10.2	95.3*	-7.0	95.7*	12.6
